Experimental data from ChEMBL document CHEMBL4138227, “Identification of an oxime-containing C-glucosylarene as a potential inhibitor of sodium-dependent glucose co-transporter 2” (Eur J Med Chem, 2018).

Columns and labels:
[1] = molecular target: T1, Sodium/glucose cotransporter 2 (Homo sapiens, UniProt P31639); assay: Inhibition of human SGLT2 expressed in CHO cells assessed as reduction in [14C]AMG uptake after 1 hr by microbeta counting method; type: cell-based
T1 sequence (P31639 whole entry): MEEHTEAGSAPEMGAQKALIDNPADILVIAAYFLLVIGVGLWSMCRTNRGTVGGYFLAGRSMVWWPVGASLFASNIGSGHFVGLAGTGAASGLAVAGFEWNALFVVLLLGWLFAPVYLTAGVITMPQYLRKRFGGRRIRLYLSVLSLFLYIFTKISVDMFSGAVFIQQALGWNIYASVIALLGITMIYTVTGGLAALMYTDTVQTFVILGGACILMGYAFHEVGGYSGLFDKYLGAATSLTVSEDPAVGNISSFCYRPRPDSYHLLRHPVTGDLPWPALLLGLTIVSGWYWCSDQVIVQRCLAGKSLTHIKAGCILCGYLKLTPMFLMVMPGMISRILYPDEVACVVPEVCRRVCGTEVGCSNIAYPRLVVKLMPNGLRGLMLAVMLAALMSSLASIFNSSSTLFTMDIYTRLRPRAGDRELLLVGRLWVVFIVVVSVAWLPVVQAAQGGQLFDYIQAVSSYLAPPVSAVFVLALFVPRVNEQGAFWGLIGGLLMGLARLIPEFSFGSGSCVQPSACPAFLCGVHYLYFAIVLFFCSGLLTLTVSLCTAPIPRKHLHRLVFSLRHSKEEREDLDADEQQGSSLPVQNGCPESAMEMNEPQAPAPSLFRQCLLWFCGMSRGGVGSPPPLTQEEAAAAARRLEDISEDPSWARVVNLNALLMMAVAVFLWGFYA
How it was run: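 CHO cells stably expressing human SGLT2 (or SGLT1); inhibition of sodium-dependent uptake of [14C]α-methyl-D-glucopyranoside measured; EC50 from at least two independent experiments, each in triplicate.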

[2] = Elimination half life in Sprague-Dawley rat at 1 mg/kg, iv; type: ADME, organism-based; details: in vivo, read-out: beta t1/2 (converted)
[3] = Clearance in Sprague-Dawley rat at 1 mg/kg, iv; type: ADME, organism-based; details: in vivo
[4] = Volume of distribution at steady state in Sprague-Dawley rat at 1 mg/kg, iv; type: ADME, organism-based; details: in vivo, read-out: Vdss
[5] = Cmax in Sprague-Dawley rat at 1.1 mg/kg, po; type: ADME, organism-based; set-up: dose 1.1 mg/kg, route oral; details: in vivo
[6] = AUC (0 to infinity) in Sprague-Dawley rat at 1 mg/kg, iv; type: ADME, organism-based; set-up: dose 1 mg/kg, time infinity, route intravenous; details: in vivo
How it was run: (§1)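 Rats got a single intravenous or oral dose, with 3 animals per route. Pharmacokinetic parameters were derived, including T1/2, clearance, Vss, Cmax, Tmax, AUC(0-inf) and oral bioavailability (F).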

[7] = Elimination half life in Sprague-Dawley rat at 1.1 mg/kg, po; type: ADME, organism-based; details: in vivo, read-out: beta t1/2 (converted)
[8] = Tmax in Sprague-Dawley rat at 1.1 mg/kg, po; type: ADME, organism-based; details: in vivo
[9] = AUC (0 to infinity) in Sprague-Dawley rat at 1.1 mg/kg, po; type: ADME, organism-based; set-up: dose 1.1 mg/kg, time infinity, route oral; details: in vivo; how it was run: as §1
[10] = Oral bioavailability in Sprague-Dawley rat at 1.1 mg/kg; type: ADME, organism-based; details: in vivo
Rattus norvegicus [11] = assay: In vivo inhibition of SGLT2 in Sprague-Dawley rat assessed as urinary glucose excretion per 200 gram of body weight at 0.1 mg/kg, po administered as single dose measured after 24 hrs; type: functional
How it was run: (§2)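 Normal SD rats given a single oral dose (0.1, 1, 10 or 50 mg/kg) or vehicle; urine collected over 24 h and glucose excretion expressed as mg per 200 g body weight; mean ± SEM, n = 4/group (vehicle n = 8).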

Rattus norvegicus [12] = assay: In vivo inhibition of SGLT2 in Sprague-Dawley rat assessed as urinary glucose excretion per 200 gram of body weight at 1 mg/kg, po administered as single dose measured after 24 hrs; type: functional; how it was run: as §2
Rattus norvegicus [13] = assay: In vivo inhibition of SGLT2 in Sprague-Dawley rat assessed as urinary glucose excretion per 200 gram of body weight at 10 mg/kg, po administered as single dose measured after 24 hrs; type: functional; how it was run: as §2
Rattus norvegicus [14] = assay: In vivo inhibition of SGLT2 in Sprague-Dawley rat assessed as urinary glucose excretion per 200 gram of body weight at 50 mg/kg, po administered as single dose measured after 24 hrs; type: functional; how it was run: as §2
Rattus norvegicus [15] = assay: In vivo inhibition of SGLT2 in Sprague-Dawley rat assessed as increase in urinary glucose excretion per 200 gram of body weight at 0.1 to 50 mg/kg, po administered as single dose measured after 24 hrs relative to control; type: functional
How it was run: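 Normal Sprague-Dawley rats were given a single oral dose of 0.1, 1, 10 or 50 mg/kg. Urine was collected over 24 h and glucose excretion expressed as mg glucose per 200 g body weight, relative to vehicle controls. Groups were n = 4, with vehicle n = 8. Data are mean ± SEM; p < 0.05 vs vehicle.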

Rattus norvegicus [16] = assay: Antihyperglycemic activity in streptozotocin-induced diabetic Sprague-Dawley rat model assessed as reduction in blood glucose level at 0.1 to 10 mg/kg, po administered as single dose measured after 5 hrs relative to control; type: functional; set-up: scale not given: the % may be the effect or the level left
How it was run: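 STZ-diabetic SD rats (blood glucose >450 mg/dL), single oral dose 0.1 or 10 mg/kg or vehicle; tail-vein blood sampled at 0 (predose), 0.5, 1, 2, 3, 4 and 5 h for glucose; reduction expressed versus vehicle control; mean ± SEM, n = 6/group.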

hERG (KCNH2) = hERG (KCNH2) (Homo sapiens, UniProt Q12809); assay: Inhibition of human ERG at 10 uM by radioligand assay relative to control
How it was run: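 hERG radioligand binding assay run externally by a contract laboratory; test compound at 10 µM, percent inhibition reported.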

[17] = Elimination half life in Sprague-Dawley rat at 1 mg/kg, po; type: ADME, organism-based; details: in vivo, read-out: beta t1/2 (converted)
[18] = Cmax in Sprague-Dawley rat at 1 mg/kg, po; type: ADME, organism-based; set-up: dose 1 mg/kg, route oral; details: in vivo
[19] = Tmax in Sprague-Dawley rat at 1 mg/kg, po; type: ADME, organism-based; details: in vivo
[20] = AUC (0 to infinity) in Sprague-Dawley rat at 1 mg/kg, po; type: ADME, organism-based; set-up: dose 1 mg/kg, time infinity, route oral; details: in vivo; how it was run: as §1
[21] = Oral bioavailability in Sprague-Dawley rat at 1 mg/kg; type: ADME, organism-based; details: in vivo
[22] = Elimination half life in Sprague-Dawley rat at 0.9 mg/kg, iv; type: ADME, organism-based; details: in vivo, read-out: beta t1/2 (converted)
[23] = Clearance in Sprague-Dawley rat at 0.9 mg/kg, iv; type: ADME, organism-based; details: in vivo
[24] = Volume of distribution at steady state in Sprague-Dawley rat at 0.9 mg/kg, iv; type: ADME, organism-based; details: in vivo, read-out: Vdss
[25] = AUC (0 to infinity) in Sprague-Dawley rat at 0.9 mg/kg, iv; type: ADME, organism-based; set-up: dose 0.9 mg/kg, route intravenous, time infinity; details: in vivo; how it was run: as §1

Chain of hERG (KCNH2) (Q12809 whole entry): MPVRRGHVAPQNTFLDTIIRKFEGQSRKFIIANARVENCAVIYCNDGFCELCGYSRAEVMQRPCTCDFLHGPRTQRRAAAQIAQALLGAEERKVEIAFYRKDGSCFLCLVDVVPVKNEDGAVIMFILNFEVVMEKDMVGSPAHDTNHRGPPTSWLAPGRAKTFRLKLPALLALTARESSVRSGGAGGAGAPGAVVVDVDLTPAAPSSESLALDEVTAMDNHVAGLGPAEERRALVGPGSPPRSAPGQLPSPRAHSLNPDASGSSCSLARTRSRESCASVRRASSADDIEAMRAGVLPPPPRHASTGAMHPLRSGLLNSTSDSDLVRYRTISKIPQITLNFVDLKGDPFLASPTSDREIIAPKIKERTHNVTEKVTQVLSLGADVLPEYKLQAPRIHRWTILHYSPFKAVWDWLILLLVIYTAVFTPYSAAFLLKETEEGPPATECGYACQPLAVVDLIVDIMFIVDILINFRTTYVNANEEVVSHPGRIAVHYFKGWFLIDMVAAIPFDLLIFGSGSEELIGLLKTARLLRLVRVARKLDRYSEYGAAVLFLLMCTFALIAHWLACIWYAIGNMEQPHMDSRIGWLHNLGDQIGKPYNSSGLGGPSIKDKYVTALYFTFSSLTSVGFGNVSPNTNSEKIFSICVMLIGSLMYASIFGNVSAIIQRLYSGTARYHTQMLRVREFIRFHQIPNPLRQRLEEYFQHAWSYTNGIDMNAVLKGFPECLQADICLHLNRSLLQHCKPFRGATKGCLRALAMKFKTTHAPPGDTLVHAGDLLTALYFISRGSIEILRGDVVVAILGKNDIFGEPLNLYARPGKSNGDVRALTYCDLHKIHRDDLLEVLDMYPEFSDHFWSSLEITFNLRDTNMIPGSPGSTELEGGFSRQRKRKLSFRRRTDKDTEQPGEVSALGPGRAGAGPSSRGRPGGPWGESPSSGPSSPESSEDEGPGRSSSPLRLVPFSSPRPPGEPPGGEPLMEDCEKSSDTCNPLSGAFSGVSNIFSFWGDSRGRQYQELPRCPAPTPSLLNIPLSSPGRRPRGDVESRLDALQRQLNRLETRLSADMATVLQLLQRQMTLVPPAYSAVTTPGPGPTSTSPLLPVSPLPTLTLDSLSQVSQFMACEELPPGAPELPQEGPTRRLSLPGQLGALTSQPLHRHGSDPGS

With `CCOc1ccc(Cc2cc([C@@H]3O[C@H](/C=N/OCCC(C)(C)C)[C@@H](O)[C@H](O)[C@H]3O)ccc2Cl)cc1` the EC50 [1] was 8540 nM.
In the case of `CCOc1ccc(Cc2cc([C@@H]3O[C@H](/C=N/NC(=O)c4ccncc4)[C@@H](O)[C@H](O)[C@H]3O)ccc2Cl)cc1`, the EC50 [1] is reported as 173 nM.
Work on `CCOc1ccc(Cc2cc([C@@H]3O[C@H](/C=N/NC(=O)c4cccs4)[C@@H](O)[C@H](O)[C@H]3O)ccc2Cl)cc1` yielded an EC50 [1] of 175 nM.
`CCOc1ccc(Cc2cc([C@@H]3O[C@H](/C=N/OCc4ccccc4)[C@@H](O)[C@H](O)[C@H]3O)ccc2Cl)cc1` gave an EC50 [1] of 2250 nM.
`C#CCO/N=C/[C@H]1O[C@@H](c2ccc(Cl)c(Cc3ccc(OCC)cc3)c2)[C@H](O)[C@@H](O)[C@@H]1O` gave an EC50 [1] of 431 nM.
`CCOc1ccc(Cc2cc([C@@H]3O[C@H](/C=N/Nc4nc5ccccc5s4)[C@@H](O)[C@H](O)[C@H]3O)ccc2Cl)cc1` showed an EC50 [1] of 204 nM.
In the case of `CCC#CCO/N=C/[C@H]1O[C@@H](c2ccc(Cl)c(Cc3ccc(OCC)cc3)c2)[C@H](O)[C@@H](O)[C@@H]1O`, the EC50 [1] is reported as 396 nM.
Compound `CCOc1ccc(Cc2cc([C@@H]3O[C@H](/C=N/Nc4ccccc4[N+](=O)[O-])[C@@H](O)[C@H](O)[C@H]3O)ccc2Cl)cc1` has an EC50 [1] of 457 nM.
For `CCOc1ccc(Cc2cc([C@@H]3O[C@H](/C=N/O)[C@@H](O)[C@H](O)[C@H]3O)ccc2Cl)cc1`, the EC50 [1] was 46 nM, the half-life [2] was 4.7 h and the clearance [3] was 5 mL/min/kg. The Vd [4] was 1.8 L/kg, the Cmax [5] was 239 ng/mL and the AUC(0-inf) [6] was 3270 ng·h/mL. For the same compound, the half-life [7] was 9 h, the Tmax [8] was 1 h and the AUC(0-inf) [9] was 2270 ng·h/mL. For the same compound, the bioavailability [10] was 64%, the Activity (Rattus norvegicus [11]) was 275 mg and the Activity (Rattus norvegicus [12]) was 2215 mg. The Activity (Rattus norvegicus [13]) was 1935 mg, the Activity (Rattus norvegicus [14]) was 2732 mg and the “fold change (FC)” value (Rattus norvegicus [15]) was 476 - 4730. The Activity (Rattus norvegicus [16]) was 44% and the inhibition at 10 µM (hERG (KCNH2)) was 2%.
For `CCOc1ccc(Cc2cc([C@@H]3O[C@H](CNOC)[C@@H](O)[C@H](O)[C@H]3O)ccc2Cl)cc1`, the EC50 [1] was 63 nM, the half-life [2] was 1.9 h and the clearance [3] was 16.5 mL/min/kg. It also gave a Vd [4] of 1.8 L/kg, an AUC(0-inf) [6] of 1070 ng·h/mL and a half-life [17] of 3 h. For the same compound, the Cmax [18] was 67.2 ng/mL, the Tmax [19] was 1.3 h and the AUC(0-inf) [20] was 352 ng·h/mL. It also gave a bioavailability [21] of 32.8%.
In the case of `CCOc1ccc(Cc2cc([C@@H]3O[C@H](/C=N/NC(=O)c4ccsc4)[C@@H](O)[C@H](O)[C@H]3O)ccc2Cl)cc1`, the EC50 [1] is reported as 208 nM.
Compound `CCOc1ccc(Cc2cc([C@@H]3O[C@H](/C=N/NC(=O)c4ccccc4)[C@@H](O)[C@H](O)[C@H]3O)ccc2Cl)cc1` has an EC50 [1] of 130 nM, a half-life [22] of 0.36 h and a clearance [23] of 75.7 mL/min/kg. For the same compound, the Vd [24] was 1.4 L/kg and the AUC(0-inf) [25] was 206 ng·h/mL.
`CCOc1ccc(Cc2cc([C@@H]3O[C@H](/C=N/OCCOC)[C@@H](O)[C@H](O)[C@H]3O)ccc2Cl)cc1` gave an EC50 [1] of 678 nM.
Work on `CCOc1ccc(Cc2cc([C@@H]3O[C@H](/C=N/OCCO)[C@@H](O)[C@H](O)[C@H]3O)ccc2Cl)cc1` yielded an EC50 [1] of 194 nM.
